The test system of data set [1] is MA-10 cells. Briefly: Basal testosterone secretion by MA-10 Leydig cells. The data set is classed as cell-based, murine. The settings on record: for decrease of basal T secretion compared with vehicle-treated control cells: 10 μM; for decrease of basal T secretion compared with vehicle-treated control cells / T secretion, concentration curves without LH: 48 h; for T secretion, concentration curves without LH: SU10603 0.05-1 μM, FLUS or TEBU 0.3-10 μM, Supplementary Fig. 1; for T secretion by MA-10 cells compared with vehicle-control: basal T secretion, conazole 10 μM.

Data set [2] relates to MA-10 cells. Briefly: Expression of steroidogenic genes in MA-10 cells. The data set is classed as cell-based, murine. To be noted: 6-h exposure; conazole 10 μM.
In data set [3] the test system is MA-10 cells. The data set can be described thus: Reactive oxygen species assay. The data set is classed as cell-based, murine. The settings on record: for ROS formation compared with vehicle-treated control cells: 100 μM, 48-h exposure. The gist of the method: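 MA-10 cells seeded at 7.5 × 10^4 cells/well in gelatin-coated plates 24 h beforehand, loaded with H2-DCFDA (10 μM, 2 h, 37 °C), then washed twice in warm PBS. Exposure to 0.01–100 μM in serum-free, phenol red-free DMEM/F-12 (≤0.1% DMSO) for up to 48 h. Fluorescence read at 485/530 nm at 0, 1, 24 and 48 h and expressed as % of time-matched control. Positive controls were H2O2 20 mM (1 h) and rotenone 100 μM (24/48 h). Three independent experiments, quadruplicates.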

Data set [4] has as its system MA-10 cells. Briefly: LH-induced testosterone secretion by MA-10 Leydig cells. Format: cell-based, murine. To be noted: read-out: IC50 of T secretion inhibition in combination with LH; LH 10 ng/mL; 48-h exposure.
Data set [5] concerns the target T1, androgen receptor (AR) (Homo sapiens, UniProt P10275).
T1 sequence (P10275 1-920): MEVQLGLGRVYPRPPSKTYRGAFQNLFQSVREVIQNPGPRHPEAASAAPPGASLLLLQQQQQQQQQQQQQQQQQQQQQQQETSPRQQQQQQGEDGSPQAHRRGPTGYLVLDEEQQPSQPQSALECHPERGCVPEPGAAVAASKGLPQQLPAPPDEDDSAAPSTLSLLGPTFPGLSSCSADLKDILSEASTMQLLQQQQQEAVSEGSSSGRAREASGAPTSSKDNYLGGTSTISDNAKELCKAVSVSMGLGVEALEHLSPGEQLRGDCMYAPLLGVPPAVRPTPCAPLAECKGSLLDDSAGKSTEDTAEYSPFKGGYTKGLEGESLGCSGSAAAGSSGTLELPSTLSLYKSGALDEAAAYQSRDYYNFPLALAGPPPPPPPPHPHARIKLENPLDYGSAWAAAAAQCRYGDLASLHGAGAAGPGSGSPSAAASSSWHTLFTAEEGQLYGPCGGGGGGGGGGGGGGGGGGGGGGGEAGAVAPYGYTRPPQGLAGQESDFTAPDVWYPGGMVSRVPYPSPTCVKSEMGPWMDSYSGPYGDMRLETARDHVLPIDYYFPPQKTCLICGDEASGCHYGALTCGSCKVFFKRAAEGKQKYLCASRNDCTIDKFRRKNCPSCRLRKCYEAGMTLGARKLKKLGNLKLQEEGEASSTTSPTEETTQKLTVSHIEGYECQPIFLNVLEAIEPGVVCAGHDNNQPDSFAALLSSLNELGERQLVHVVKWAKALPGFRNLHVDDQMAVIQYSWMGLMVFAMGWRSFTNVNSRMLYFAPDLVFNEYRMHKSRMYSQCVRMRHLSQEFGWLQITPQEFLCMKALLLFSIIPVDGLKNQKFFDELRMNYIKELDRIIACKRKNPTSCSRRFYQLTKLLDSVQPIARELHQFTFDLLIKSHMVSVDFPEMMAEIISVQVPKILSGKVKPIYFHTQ
The data set is classed as cell-based. To be noted: BMR25%FLUT/BMR25%FLUT conazole.

Data set [6] has as its system MA-10 cells. The data set can be described thus: Expression of cholesterol biosynthesis genes in MA-10 cells. Format: cell-based, murine. The settings on record: 6-h exposure; cAMP 100 μM, conazole 10 μM.
The conditions of data set [7]: cited from earlier work.
The conditions of data set [8]: humans; cited from earlier work.

For `C[Si](Cn1cncn1)(c1ccc(F)cc1)c1ccc(F)cc1` [FLUS, Flusilazole], in data set [1], the “decrease of basal T secretion compared with vehicle-treated control cells” value (“decrease of basal T secretion” for short) is reported as “more than 50%” and the “T secretion, concentration curves without LH” value is listed as “concentration-dependently inhibited T secretion”. For the same molecule, the “gene expression of five steroidogenic genes (StAR, Cyp11A1, Cyp17A1, 3β-HSD1, 17β-HSD3)” value in data set [2] is on record as “did not significantly affect”. Also, in data set [3], the “ROS formation compared with vehicle-treated control cells” value amounted to 1.2 fold.
As for `O=C1c2cc(Cl)ccc2CCC1c1cccnc1` (centres unmarked) [SU10603, reference compound], in data set [1] (SU10603 1 μM, 48-h exposure), the “decrease of T secretion compared to vehicle-treated cells” value is 82%. For the same molecule, the “T secretion, concentration curves without LH” value in data set [1] is recorded as “concentration-dependently inhibited T secretion”. Moreover, the IC50 in data set [4] stood at 500 nM.
On to `CC1(C)CCC(=Cc2ccc(Cl)cc2)C1(O)Cn1cncn1` (centres unmarked) [TRIT, Triticonazole], for which the “decrease of basal T secretion” value in data set [1] is recorded as “more than 50%”. For the same molecule, the “T secretion by MA-10 cells compared with vehicle-control” value in data set [1] (48-h exposure) stood at 44%. Besides, the “ROS formation compared with vehicle-treated control cells” value in data set [3] was “did not significantly change”. Further, in data set [5], the “REP (relative effect potency as compared to flutamide)” value was 0.25.
Consider `CC(C)(C)C(O)(CCc1ccc(Cl)cc1)Cn1cncn1` (centres unmarked) [TEBU, Tebuconazole], for which, in data set [1], the “decrease of basal T secretion” value is reported as “more than 50%” and the “T secretion, concentration curves without LH” value is “concentration-dependently inhibited T secretion”. The “gene expression of five steroidogenic genes (StAR, Cyp11A1, Cyp17A1, 3β-HSD1, 17β-HSD3)” value in data set [2] is listed as “did not significantly affect”. Also, the “gene expression of Por in comparison with vehicle-treated cells” value in data set [6] amounted to 0.8 fold. In addition, in data set [3], the “ROS formation compared with vehicle-treated control cells” value is given as 1.4 fold. For the same molecule, in data set [7], the “elimination half-life in soil” value is on record as “approximately 800 days”.
Take `OC(Cn1cncn1)(Cn1cncn1)c1ccc(F)cc1F` [FLUC, Fluconazole, reference compound]: in data set [3], the “ROS formation compared with vehicle-treated control cells” value is “did not significantly change”. Moreover, the Tmax result in data set [8] is “approximately 2 h”.
On to `CCCCC(C#N)(Cn1cncn1)c1ccc(Cl)cc1` (centres unmarked) [MYC, Myclobutanil], for which, in data set [3], the “ROS formation compared with vehicle-treated control cells” value is “did not significantly change”.
As to `CCCCC(O)(Cn1cncn1)c1ccc(Cl)cc1Cl` (centres unmarked) [HEXA, Hexaconazole], the “decrease of basal T secretion” value in data set [1] is on record as “more than 50%”. In addition, the “T secretion by MA-10 cells compared with vehicle-control” value in data set [1] (48-h exposure) was 36%. Also, the “ROS formation compared with vehicle-treated control cells” value in data set [3] is 1.2 fold. Besides, the “REP (relative effect potency as compared to flutamide)” value in data set [5] amounted to 0.26.
For the molecule `CCCN(CCOc1c(Cl)cc(Cl)cc1Cl)C(=O)n1ccnc1` [PRO, Prochloraz], the “decrease of basal T secretion” value in data set [1] is on record as “more than 50%”. In addition, in data set [1] (48-h exposure), the “T secretion by MA-10 cells compared with vehicle-control” value is recorded as 23%. Further, the “gene expression of five steroidogenic genes (StAR, Cyp11A1, Cyp17A1, 3β-HSD1, 17β-HSD3)” value in data set [2] is “did not significantly affect”. For the same molecule, in data set [6], the “gene expression of Cyp51 in comparison with vehicle-treated cells” value is reported as 1.7 fold and the “gene expression of HMG-CoA red in comparison with vehicle-treated cells” value is recorded as 1.9 fold. Further, the “ROS formation compared with vehicle-treated control cells” value in data set [3] came out at 1.3 fold.
As to `CCCC(Cn1cncn1)c1ccc(Cl)cc1Cl` (centres unmarked) [PEN, Penconazole], the “ROS formation compared with vehicle-treated control cells” value in data set [3] was “did not significantly change”.
For `C=C(C)[C@H]1Cc2c(ccc3c2O[C@@H]2COc4cc(OC)c(OC)cc4[C@@H]2C3=O)O1` [rotenone, reference compound], in data set [3] (rotenone 100 μM, 48 h), the “ROS production, % of the control” value is listed as 158 ± 18%.
As for `CC(C1CC1)C(O)(Cn1cncn1)c1ccc(Cl)cc1` (centres unmarked) [CYPRO, Cyproconazole], in data set [2], the “gene expression of five steroidogenic genes (StAR, Cyp11A1, Cyp17A1, 3β-HSD1, 17β-HSD3)” value is “did not significantly affect”. The “ROS formation compared with vehicle-treated control cells” value in data set [3] is “did not significantly change”.
Turning to `CC(C)(C)C(=O)C(Oc1ccc(Cl)cc1)n1cncn1` (centres unmarked) [TRIA, Triadimefon], in data set [3], the “ROS formation compared with vehicle-treated control cells” value is “did not significantly change”.

As a reminder, the IC50 is the concentration that gives 50% inhibition.
